# Bioassay records deposited in PubChem by The Scripps Research Institute Molecular Screening Center.
# CHO parental Ca: ATP-evoked calcium signal inhibitors, parental CHO, primary screen, counter-screen for OX1R antagonist project, cell-based, fluorescence, Fluo-8 calcium dye | parental CHO-K1, ATP-induced calcium, Fluo-8 fluorescence | inhibition, % at 5.6 µM | hit rate 0.63% among 330,000;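 active = inhibition above that plate's mean sample inhibition plus 3 SD, cut at about 26% in these data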;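 note: 0% = ATP-challenged DMSO wells and 100% = DMSO wells without ATP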
#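 Test system: untransfected parental CHO cell line. Compound: one dose, 5.6 µM nominal. Detection: intracellular calcium via Fluo-8 no-wash fluorescent dye. Measure: % inhibition. Benchmarks: ATP-challenged DMSO wells low, unchallenged DMSO wells high.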
# M1 ag parental: counter-screen for M1 agonists: effect in parental CHO-K1 cells | Fluo-8 calcium fluorescence; scaled to maximal ATP response, vehicle zero | activation, % at 3 µM | hit rate 0.48% among 360,000 | AID 602248, 2012; in the data active = activation above about 15%;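 note: untransfected CHO-K1 host cells lacking M1 receptor as counterscreen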
# CHO-K1 Ca antag: M1 antagonist counterscreen hit in parental CHO-K1 cells; ATP-induced calcium, Fluo-8 fluorescence; inhibition, % at 3 µM; hit rate 0.6% among 360,000;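 active = inhibition above a per-plate cutoff, the plate's mean sample inhibition plus 3 SD, cut at about 24% in these data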;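 note: 0% = DMSO plus EC80 ATP and 100% = DMSO alone without ATP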
# OX1R antag-1: antagonists of human orexin 1 receptor (OX1R); OX1R-expressing cells, FRET antagonist read-out; inhibition, % at 6.6 µM; hit rate 1.8% among 330,000; in the data active = inhibition mostly above about 38%, no sharp cut-off; inactive = mostly below about 40%;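 note: 0% = agonist challenge alone and 100% = reference antagonist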
# Target sequence (O43613 whole entry, looked up): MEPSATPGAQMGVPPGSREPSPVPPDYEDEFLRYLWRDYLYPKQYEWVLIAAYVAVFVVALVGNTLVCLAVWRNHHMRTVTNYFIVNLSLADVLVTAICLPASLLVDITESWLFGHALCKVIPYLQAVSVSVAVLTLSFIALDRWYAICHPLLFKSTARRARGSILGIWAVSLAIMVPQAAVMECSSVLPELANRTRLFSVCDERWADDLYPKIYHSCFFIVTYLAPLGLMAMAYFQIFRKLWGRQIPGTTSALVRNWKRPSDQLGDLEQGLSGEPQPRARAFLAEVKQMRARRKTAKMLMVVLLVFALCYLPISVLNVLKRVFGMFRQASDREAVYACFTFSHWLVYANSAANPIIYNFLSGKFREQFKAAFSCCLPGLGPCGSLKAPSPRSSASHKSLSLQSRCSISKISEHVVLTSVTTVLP
# CHO-K1 Ca PAM: nonselective calcium activators in parental CHO-K1 cells, primary screen, counter-screen for M1 PAM project, cell-based, Fluo-8 calcium fluorescence, full deck, 1536-well; activation, % at 3 µM; hit rate 0.02% among 360,000; ATP EC20; 0% at ATP EC20, 100% at ATP max;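 active = activation above the run cutoff, the mean activation of all test compounds plus 3 SD, cut at about 40% in these data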;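 note: peak over basal fluorescence ratio in a 140 s read after ATP addition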
# OX1R antag-2: OX1R (HCRTR1) antagonists, primary screen, fluorescence, CHO/OX1R cells, Fluo-8 calcium, orexin A | AID 434989, 2010 | hit rate 0.43% among 330,000 | Fluo-8 calcium fluorescence | inhibition, % at 5 µM;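 active = inhibition above its plate's threshold, mean inhibition of all tested compounds on the plate plus 3 SD, cut at about 37% in these data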;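 note: 0% = orexin A challenge wells and 100% = SB-334867-A antagonist wells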
# An asterisk follows results filed as active; nt = no result given. Compounds with a hit are over-represented: about 2.9% of the library has one in this group of screens.
SMILES,CHO parental Ca,M1 ag parental,CHO-K1 Ca antag,OX1R antag-1,CHO-K1 Ca PAM,OX1R antag-2
Cc1cc(C(C#N)c2cccc(Cl)c2)n2ncnc2n1 (stereo not drawn),-7,3,0,76*,3,0
CCCCN(C(=O)c1ccccc1OCc1ccc(F)cc1)c1c(N)n(CCC)c(=O)[nH]c1=O,-23,1,-15,66*,25,11
CC(C)c1ccc(NC(=O)CSC(C)c2nc3ccccc3c(=O)[nH]2)cc1 (stereo not drawn),-5,2,-11,63*,12,2
COc1ncc(C2=CC(=O)CC(C)(C)C2)cn1,-8,0,-11,13,4,-16
Cc1cc(=O)n2nc(N3CCC(C(=O)NCc4cccc(Br)c4)CC3)sc2n1,-16,0,-13,16,11,16
COc1cccc(CNC(=O)c2cc3c(C)nc4ccccc4c3o2)c1,-4,7,-2,9,10,-15
COc1ccc(-c2ccc(C(=O)NCc3ccncc3)c3occc23)c(C)c1,nt,11,42*,nt,-13,nt
NS(=O)(=O)c1ccc(-n2cccc2C=O)cc1,2,18*,3,13,1,-15
COC(=O)c1c(C(=O)OC)c(-c2ccccc2)n2c1CS(=O)(=O)C2,-11,0,26*,16,-6,-21
COCCN1C(=O)c2ccc(C(=O)NCc3ccco3)cc2C1=O,-4,1,11,33,4,-15
CNc1nc(NCc2ccccc2)c2ccccc2n1,3,5,0,7,4,-22
CCOC(=O)C=C(C(=O)OCC)C(=O)OCC,nt,0,-20,nt,21,nt
COc1ccc(N/C(N)=N/c2nc(C)cc(=O)[nH]2)cc1,-1,1,-3,8,12,-4
CCCOC1CCCN(C(=O)c2cc(COc3c(F)cccc3F)on2)C1 (stereo not drawn),-9,0,0,22,-17,-15
CN1CCN(S(=O)(=O)c2cccc3nsnc23)CC1,7,1,3,40*,-6,2
Cc1noc(C)c1CSCC(=O)OCc1nnc(-c2ccc([N+](=O)[O-])cc2)o1,-4,6,-21,47*,14,1
Cc1cccc(NC(=S)N2CCN(S(C)(=O)=O)CC2)c1,9,1,-6,6,12,17
C=CCNC(=O)C(=O)Nc1cc2c3c(c1)CCC(=O)N3CCC2,-9,1,-3,11,-1,-1
COC(=O)c1sc(NC(=O)CSc2nnnn2C)nc1C,1,1,-18,6,19,-16
Cc1sc2ncnc(NCC(O)c3ccc([N+](=O)[O-])cc3)c2c1C (stereo not drawn),35*,18*,27*,28,0,13
CCOc1ccc(-c2cc(C(=O)N/N=C/c3cccnc3)c3ccccc3n2)cc1,-49,24*,13,15,-1,-36
Cc1ccc(C2CC2c2n[nH]c(=S)n2-c2ccc(Cl)cc2)cc1 (stereo not drawn),86*,1,-15,10,22,35
Cc1ccccc1-n1c(C)n[nH]c1=S,-10,0,9,6,7,-13
O=Cc1cc(-c2ccccc2)[nH]c1-c1ccccc1,74*,0,-1,6,0,21
Cc1cccc(OCC(=O)NNc2c3ccccc3nc3ccccc23)c1,-8,6,-15,41*,-4,15
O=C(C1CCCN1S(=O)(=O)c1cccc2cccnc12)N1CCc2ccccc21 (stereo not drawn),-2,0,-2,47*,6,-6
Cc1ccc(-c2noc(CN(C(=O)CCN3C(=O)c4ccccc4C3=O)C(C)C)n2)cc1,-32,-1,15,29,-11,-2
COc1ccc(S(=O)(=O)Nc2ccc3c(c2)C(=O)N([C@@H](C)CO)C[C@H](C)[C@H](CN(C)CC2CC2)O3)cc1,-17,0,-17,4,11,-3
COc1ccc(CC(N)c2csc(Nc3cccc(OC)n3)n2)cc1 (stereo not drawn),nt,7,-10,nt,31,nt
